# NSD2 HMT inh: blocks human histone methyltransferase NSD2 | inhibition, % at 12.5 µM | 0.54% of 310,000 active | NSD2 peptide methylation, AlphaScreen, 120 min | O96028; in the data active means inhibition above about 50%
# UHRF1 MBD2 ctr: blocks human UHRF1 binding to methylated DNA; Q96T88; UHRF1 binding to methylated oligo, TR-FRET; inhibition, % at 4.4 µM; 0.75% of 370,000 active; in the data active means inhibition above about 21%;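 further: UHRF1 SRA domain binding a hemimethylated CpG hairpin DNA probe; 0% = median of test compound wells and 100% = reference inhibitor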
# LEDGF integ inh: blocks HIV-1 LEDGF/p75-dependent DNA integration. TR-FRET IN-LEDGF/p75 DNA integration, Eu/Cy5. inhibition, % at 3.7 µM. 0.64% of 370,000 active;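 active means inhibition above the screen-wide mean plus 3 SD, cut at about 13% in these data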;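 further: signal is the Cy5 over europium emission ratio at 671 and 618 nm; 0% = plate median of compound wells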
# MBD2 inh: MBD2-methylated oligo binding inhibition | Q9UBB5 | TR-FRET, MBD2 binding to methylated oligonucleotide | inhibition, % at 4.4 µM | 0.31% of 370,000 active; in the data active means inhibition above about 13%
# TDP2 inh: blocks human TDP2 phosphodiesterase activity. O95551. AID 720702. recombinant TDP2, T5PNP hydrolysis, p-nitrophenol absorbance 415 nm. inhibition, % at 12.8 µM. 0.34% of 370,000 active;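 active means inhibition above the mean of all tested compounds plus 3 SD, set per campaign, cut at about 25% in these data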;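 further: 0% = DMSO with enzyme and 100% = buffer with substrate but no TDP2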
# Target sequence (O95551 whole entry, looked up): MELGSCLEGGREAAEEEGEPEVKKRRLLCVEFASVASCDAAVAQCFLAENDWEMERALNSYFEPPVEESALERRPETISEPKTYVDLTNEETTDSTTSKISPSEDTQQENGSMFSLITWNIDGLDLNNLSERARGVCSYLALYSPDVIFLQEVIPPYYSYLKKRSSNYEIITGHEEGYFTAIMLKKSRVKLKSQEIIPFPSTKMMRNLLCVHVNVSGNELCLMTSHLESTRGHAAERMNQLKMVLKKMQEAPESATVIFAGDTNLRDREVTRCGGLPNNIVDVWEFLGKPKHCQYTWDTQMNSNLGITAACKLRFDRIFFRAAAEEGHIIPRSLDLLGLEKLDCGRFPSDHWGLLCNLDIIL
#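 Assay system: recombinant human TDP2 / Reagent: T5PNP substrate at 5 mM, a TopII-DNA adduct mimic / Measured by: epi absorbance from released p-nitrophenol / Evaluation: % inhibition relative to enzyme-containing and enzyme-free wells / Control set: enzyme-free and DMSO wells / Replicates: each compound tested once, singlicate / Schedule: enzyme reaction with compound for 2 h at 37 °C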
# CASP6 VEID inh: blocks human caspase-6 cleavage activity. purified caspase-6, Z-VEID-R110 cleavage fluorescence. 0.53% of 350,000 active. P55212. inhibition, % at 12.5 µM. AID 686996;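 active means mean inhibition across replicates at least about 35%, with every replicate also reaching that limit, limit read from the data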;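 further: 0% = median of neutral control wells and 100% = no fluorescence left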
# Target sequence (P55212 24-179 limits assumed): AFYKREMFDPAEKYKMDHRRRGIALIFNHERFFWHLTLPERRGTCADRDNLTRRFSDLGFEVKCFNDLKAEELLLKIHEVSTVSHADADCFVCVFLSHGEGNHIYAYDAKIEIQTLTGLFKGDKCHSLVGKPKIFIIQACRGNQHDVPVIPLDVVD
# Target sequence (P55212 194-293 limits assumed): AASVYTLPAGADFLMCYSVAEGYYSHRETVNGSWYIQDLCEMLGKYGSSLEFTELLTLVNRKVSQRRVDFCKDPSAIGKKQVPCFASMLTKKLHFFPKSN
# The depositor's hits bear a star; x = not tested or not shown. An excerpt weighted towards active compounds, which were near 1.8% of everything screened.
SMILES,NSD2 HMT inh,UHRF1 MBD2 ctr,LEDGF integ inh,MBD2 inh,TDP2 inh,CASP6 VEID inh
CCCS(=O)(=O)N1CCN(Cc2ccco2)CC1,-1,25*,3,-2,9,x
COc1ccccc1C#Cc1cnc2c(c1)C(=O)N([C@@H](C)CO)C[C@@H](C)[C@@H](CN(C)C(C)=O)O2,x,x,x,x,x,1
COc1ccc2c(CC(=O)N[C@@H](Cc3ccccc3)C(=O)O)cc(=O)oc2c1C,-1,-2,3,8,-9,0
COC(=O)c1ccc2nc(C3CCCCC3)c(Cc3cccc(Cl)c3)n2c1,x,23*,-2,12,5,3
O=C(/C(=N/N=C/c1ccc(O)c(O)c1)c1ccccc1)c1ccccc1,43,0,-5,1,-4,44*
CC(=O)c1cccc(NC(=O)N2CCc3ccccc3C2)c1,-1,-2,2,-5,4,x
CC(C)(C)NC(=O)c1ccc2c(c1)CCO2,-1,-1,-4,5,11,-3
Cc1[nH]ncc1Nc1c(C(C)C)cccc1C(C)C,x,-1,-1,1,3,55*
O=C(C[C@H]1C[C@H]2c3cc(NC(=O)c4cccnc4)ccc3O[C@H]2[C@@H](CO)O1)NCc1cccnc1,x,x,x,x,x,-2
CCNC(=O)C[C@H]1CC[C@@H]2[C@H](COc3ccc(NC(=O)c4ccccc4)cc3C(=O)N2C)O1,x,x,x,x,x,0
CO[C@H]1CN(C)C(=O)c2ccc(NC(=O)C3CCCCC3)cc2OC[C@@H](C)N(C(=O)c2ccccc2)C[C@H]1C,x,x,x,x,x,-3
COc1ccc(NC(=O)N(C)C[C@@H]2OCCCC[C@H](C)Oc3ccc(NC(=O)CCCN(C)C)cc3C(=O)N([C@@H](C)CO)C[C@H]2C)cc1,x,x,x,x,x,0
CCCCCCSc1cc(-c2nc3ccc(Cl)cn3c2NC2CCCCC2)ccc1OC,x,58*,0,0,3,2
O=c1[nH]c(C2CCN(S(=O)(=O)c3ccc4c(c3)OCCO4)CC2)nc2c1nnn2Cc1ccc(F)cc1,-4,27*,-2,5,5,0
Cc1cccc(C(=O)Nc2cccc3cccnc23)c1,-4,1,5,-2,-1,-1
CN1C(=O)c2cc(NC(=O)C3CCCC3)ccc2OC[C@@H]2O[C@@H](CC(=O)NCC(F)(F)F)CC[C@H]21,x,x,x,x,x,1
COc1ccc(CN(C)CCCn2cnc3c(SC)ncnc32)cc1OC,x,29*,-4,3,9,10
CC1CCN(C(=O)COC(=O)c2ccc([N+](=O)[O-])o2)CC1,48,-2,0,-6,4,52*
CC(C)c1ccc(/C=C2\C(=O)N(CCN3CCOCC3)C(=S)N2C)cc1,3,22*,-1,-3,12,x
O=C(O)CN1C(=O)/C(=C\c2ccccc2OCc2ccc(Cl)cc2Cl)SC1=S,8,-2,-2,2,6,52*
O=[N+]([O-])c1ccc(O)c2ncccc12,x,-9,2,-9,-6,63*
COc1ccc(-c2[nH]ncc2CN(C)CCN2CCOCC2)cc1F,-1,22*,2,11,-13,-22
CC(C)(C)NC(=O)C(=O)NN=C1CCCCCCCCCCC1,-3,-2,7,-5,-9,60*
O=C(O)CCNc1ccc(NCCC(=O)O)c2c1C(=O)c1ccccc1C2=O,56*,40*,-8,2,4,70*
O=C(COC(=O)c1ccc[nH]c1=O)NC1CCCCCC1,8,56*,-5,0,14,1
SMILES,NSD2 HMT inh,UHRF1 MBD2 ctr,LEDGF integ inh,MBD2 inh,TDP2 inh,CASP6 VEID inh
CCOC(=O)c1ccc2[nH]c3c(c2c1)CCCC3,5,-2,-1,0,-4,0
O=S(=O)(NCC1CCCO1)c1ccc(Br)cc1 (centres undefined),-1,2,2,-4,24,-1
COC(=O)Nc1ccc(OCc2ccccc2)cc1,-4,0,1,-6,4,0
Cc1onc(NC(=O)NC(=O)c2c(F)cccc2Cl)c1Br,-2,4,2,0,14,76*
CCC(C)(C)NC(=O)C(c1ccc(C)cc1)N(CC1CCCO1)C(=O)CCC(=O)Nc1ccccn1 (centres undefined),-2,33*,1,2,12,-4
O=C(Nc1ccc2c(c1)[C@H]1C[C@H](CC(=O)N3CCCCC3)O[C@@H](CO)[C@H]1O2)Nc1ccccc1F,x,x,x,x,x,36*
COc1ccc(-c2nn(-c3ccccc3)cc2C(=O)Nc2cccc(C(=O)O)c2)cc1[N+](=O)[O-],1,3,-1,4,-6,67*
O=C(OCc1ccc(Br)cc1)c1cccnc1Cl,6,0,2,-3,0,0
O=C(O)c1cccc(Sc2ccc(Br)cc2C(=O)O)c1,x,0,-1,-3,12,-1
CO[C@H]1CN(C)C(=O)c2cc(NC(C)=O)ccc2OC[C@H](C)N(S(=O)(=O)c2cn(C)cn2)C[C@H]1C,x,x,x,x,x,36*
O=C(Nc1cccc(O)c1)C(=O)Nc1ccccn1,-1,68*,0,0,-1,1
COc1ccccc1N1C(=O)Cc2ccccc2C1=O,x,-3,-5,-1,-3,49*
Cc1cc(C)n(-c2ccc(F)cc2)c(=O)c1C(=O)O,-5,23*,5,11,-1,x
C[C@H]1CCCCO[C@@H](CN(C)C(=O)Nc2ccc(F)cc2)[C@@H](C)CN([C@@H](C)CO)C(=O)c2cc(NC(=O)c3ccncc3)ccc2O1,x,x,x,x,x,-1
O=C1NC2=C(C(=O)CCC2)C(c2cccc([N+](=O)[O-])c2)N1 (centres undefined),-2,7,-2,3,-24,38*
O=C(O)CN1C(=O)/C(=C\c2cc(Br)ccc2OCc2ccccc2F)SC1=S,8,2,-3,1,7,38*
CC(C)CC(=O)N1CCN(Cc2ccc(Br)cc2)CC1,-2,-2,0,-2,-1,1
O=C(O)c1ccc(N/N=C/c2cccc(C(F)(F)F)c2)cc1,x,-3,0,-6,4,1
